Among the data in ChEMBL document CHEMBL1153954, “Promiscuous aggregate-based inhibitors promote enzyme unfolding” (J Med Chem, 2009) are Activity and fold change (FC) values, retold here.

Assay [1] concerns the target AmpC (Escherichia coli) (UniProt Q83TT7). Description: Aggregation based inhibition of Escherichia coli AmpC assessed as solvent accessibility of AmpC peptide fragment spanning 42-56 amino acid sequence by measuring ratio of side chain surface area to random coil values per amino acid reside by hydrogen-deuterium exchange mass spectrometry relative to control. Also noted: scale not given: the % may be the effect or the level left. In outline:
(§1)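 Side-chain solvent accessibility per peptide was calculated from the structure with a 1.4 Å probe radius and default atomic radii and solvation parameters. Each value is the average over residues of the side-chain surface area relative to its random-coil value. Above 50% is exposed; below 20% is buried.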

Assay [2] shares this target. Put plainly: Aggregation based inhibition of Escherichia coli AmpC assessed as solvent accessibility of AmpC peptide fragment spanning 271-289 amino acid sequence by measuring ratio of side chain surface area to random coil values per amino acid reside by hydrogen-deuterium exchange mass spectrometry relative to control. More on the design: scale not given: the % may be the effect or the level left. A digest of the protocol:
as §1

Assay [3] has the same target. Put plainly: Aggregation based inhibition of Escherichia coli AmpC assessed as increase in deuteration of AmpC peptide fragment spanning 243-250 amino acid sequence after 8 hrs by hydrogen-deuterium exchange mass spectrometry relative to control. In outline: (§2)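 AmpC β-lactamase diluted from a 215 μM stock (50 mM KPi, pH 7.0) into deuterated 50 mM MOPS in D2O, pH 7.0. Final enzyme was 0.16 μM with 100 μM aggregator (0.5% DMSO) or 16 μM without. Aggregate samples were centrifuged 16000g for 5 min and the pellet kept. Triton X-100 was added to release enzyme. Samples were quenched with ice-cold 0.1% TFA pH 2.5, digested on immobilized pepsin 5 min on ice, then analysed by chilled fast-gradient LC-MS. Deuterium uptake is centroid mass shift versus the undeuterated control, not corrected for back exchange. Ratio is inhibited over uninhibited, from three replicates.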

Assay [4] shares this target. Put plainly: Aggregation based inhibition of Escherichia coli AmpC assessed as solvent accessibility of AmpC peptide fragment spanning 105-128 amino acid sequence by measuring ratio of side chain surface area to random coil values per amino acid reside by hydrogen-deuterium exchange mass spectrometry relative to control. Also noted: scale not given: the % may be the effect or the level left. A digest of the protocol:
as §1

For assay [5] the target is unchanged. Description: Aggregation based inhibition of Escherichia coli AmpC assessed as solvent accessibility of AmpC peptide fragment spanning 336-350 amino acid sequence by measuring ratio of side chain surface area to random coil values per amino acid reside by hydrogen-deuterium exchange mass spectrometry relative to control. More on the design: scale not given: the % may be the effect or the level left. In outline:
as §1

Assay [6] shares this target. Put plainly: Aggregation based inhibition of Escherichia coli AmpC assessed as increase in deuteration of AmpC peptide fragment spanning 132-146 amino acid sequence after 1 hr by hydrogen-deuterium exchange mass spectrometry relative to control. In outline:
as §2

Assay [7] shares this target. Description: Aggregation based inhibition of Escherichia coli AmpC assessed as increase in deuteration of AmpC peptide fragment spanning 42-56 amino acid sequence after 1 hr by hydrogen-deuterium exchange mass spectrometry relative to control. In outline: as §2
Assay [8] shares this target. Description: Aggregation based inhibition of Escherichia coli AmpC assessed as increase in deuteration of AmpC peptide fragment spanning 132-146 amino acid sequence after 8 hrs by hydrogen-deuterium exchange mass spectrometry relative to control. In outline:
as §2

For assay [9] the target is unchanged. Put plainly: Aggregation based inhibition of Escherichia coli AmpC assessed as increase in deuteration of AmpC peptide fragment spanning 291-322 amino acid sequence after 1 hr by hydrogen-deuterium exchange mass spectrometry relative to control. In outline:
as §2

The target is the same in assay [10]. Description: Aggregation based inhibition of Escherichia coli AmpC assessed as increase in deuteration of AmpC peptide fragment spanning 8-18 amino acid sequence after 8 hrs by hydrogen-deuterium exchange mass spectrometry relative to control. A digest of the protocol:
as §2

Assay [11] has the same target. Put plainly: Aggregation based inhibition of Escherichia coli AmpC assessed as increase in deuteration of AmpC peptide fragment spanning 109-128 amino acid sequence after 8 hrs by hydrogen-deuterium exchange mass spectrometry relative to control. A digest of the protocol: as §2
Assay [12] shares this target. Put plainly: Aggregation based inhibition of Escherichia coli AmpC assessed as increase in deuteration of AmpC peptide fragment spanning 271-289 amino acid sequence after 1 hr by hydrogen-deuterium exchange mass spectrometry relative to control. A digest of the protocol: as §2
The target is the same in assay [13]. Description: Aggregation based inhibition of Escherichia coli AmpC assessed as increase in deuteration of AmpC peptide fragment spanning 105-128 amino acid sequence after 10 mins by hydrogen-deuterium exchange mass spectrometry relative to control. A digest of the protocol: as §2
Assay [14] shares this target. Description: Aggregation based inhibition of Escherichia coli AmpC assessed as increase in deuteration of AmpC peptide fragment spanning 336-350 amino acid sequence after 8 hrs by hydrogen-deuterium exchange mass spectrometry relative to control. In outline:
as §2

Assay [15] shares this target. Put plainly: Aggregation based inhibition of Escherichia coli AmpC assessed as solvent accessibility of AmpC peptide fragment spanning 8-18 amino acid sequence by measuring ratio of side chain surface area to random coil values per amino acid reside by hydrogen-deuterium exchange mass spectrometry relative to control. Also noted: scale not given: the % may be the effect or the level left. A digest of the protocol:
as §1

Assay [16] has the same target. Put plainly: Aggregation based inhibition of Escherichia coli AmpC assessed as increase in deuteration of AmpC peptide fragment spanning 291-322 amino acid sequence after 8 hrs by hydrogen-deuterium exchange mass spectrometry relative to control. In outline: as §2
Assay [17] has the same target. Put plainly: Aggregation based inhibition of Escherichia coli AmpC assessed as increase in deuteration of AmpC peptide fragment spanning 243-250 amino acid sequence after 10 mins by hydrogen-deuterium exchange mass spectrometry relative to control. In outline: as §2
The target is the same in assay [18]. Description: Aggregation based inhibition of Escherichia coli AmpC assessed as increase in deuteration of AmpC peptide fragment spanning 105-128 amino acid sequence after 1 hr by hydrogen-deuterium exchange mass spectrometry relative to control. In outline: as §2
The target is the same in assay [19]. Description: Aggregation based inhibition of Escherichia coli AmpC assessed as increase in deuteration of AmpC peptide fragment spanning 8-18 amino acid sequence after 10 mins by hydrogen-deuterium exchange mass spectrometry relative to control. A digest of the protocol:
as §2

Assay [20] has the same target. Put plainly: Aggregation based inhibition of Escherichia coli AmpC assessed as solvent accessibility of AmpC peptide fragment spanning 132-146 amino acid sequence by measuring ratio of side chain surface area to random coil values per amino acid reside by hydrogen-deuterium exchange mass spectrometry relative to control. Also noted: scale not given: the % may be the effect or the level left. In outline: as §1

Sequence of AmpC (Escherichia coli) (Q83TT7 as listed by the source): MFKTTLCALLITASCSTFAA

As to `CC(=O)c1c(O)c(C)c(O)c(Cc2c(O)c3c(c(C(=O)/C=C/c4ccccc4)c2O)OC(C)(C)C=C3)c1O`, the Activity at AmpC (Escherichia coli) [1] stood at 44.7%; on AmpC (Escherichia coli) [2], 40.7%; on AmpC (Escherichia coli) [4] it was 31.3%; at AmpC (Escherichia coli) [5] it was 21.6%; on AmpC (Escherichia coli) [15], 35.7%; on AmpC (Escherichia coli) [20] it was 34.8%. For the same molecule, the fold change (FC) was 1.7 at AmpC (Escherichia coli) [3]; 4.2 at AmpC (Escherichia coli) [6]; 2.7 at AmpC (Escherichia coli) [7]; 3.4 on AmpC (Escherichia coli) [8]; 2.5 on AmpC (Escherichia coli) [9]; 2.5 at AmpC (Escherichia coli) [10]. The fold change (FC) at AmpC (Escherichia coli) [11] turned out to be 1.6; on AmpC (Escherichia coli) [12], 2.6; on AmpC (Escherichia coli) [13], 1.6; on AmpC (Escherichia coli) [14], 2; on AmpC (Escherichia coli) [16] it was 1.8; at AmpC (Escherichia coli) [17], 1.2. The fold change (FC) came to 2.6 on AmpC (Escherichia coli) [18] and 1.3 at AmpC (Escherichia coli) [19].
